Assay outcomes from PubChem.
DTT redox prof = compounds producing H2O2 with reducing agent – biochemical, NIH compound library profiling, artefact control for MLSCN library redox annotation, primary screen; DTT-dependent redox cycling H2O2, phenol red/HRP absorbance; 100% = 100 µM peroxide control, 0% = buffer; activation, % at 10 µM; hit rate 0.03% among 200,000; AID 878;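 active = activation of at least 50% relative to the plate's high and low controls in the primary single-dose screen; inactive = activation below 50%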;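 note: compound incubated with DTT at 0.8 mM final as the reducing agent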
T cruzi inh = blocks replication of Trypanosoma cruzi; T. cruzi beta-gal in NIH3T3, luminescence, 90 h; inhibition, % (test concentration not listed); hit rate 1.4% among 300,000; AID 1885;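 active = mean inhibition across valid replicates above about 55%, limit read from the data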;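 note: signal also drops with host cell toxicity which is not excluded here; 0% = plate median of DMSO wells and 100% = zero luminescence signal; higher percent means less beta-gal luminescence so fewer parasites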
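System: NIH/3T3 fibroblasts plus reporter T. cruzi. Medium: DMEM plus 2% FBS. Probe or stimulus: 5000 reporter trypomastigotes per well. Compound: single 50 nL compound addition per well in DMSO. Incubation: co-culture of at least 90 h after 3 h attachment. Detection: GalScreen β-gal luminescence, detergent lysis, 60 min. Evaluation: parasite load inhibition, %.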
Lmaj promast = reduces viability of Leishmania major promastigotes; resazurin fluorescence viability; inhibition, % at 10 µM; hit rate 9% among 200,000; in the data active = inhibition above about 50%;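 note: promastigotes grown with compound for 44 hours at 28 °C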
MPTP block = inhibitors of mitochondrial permeability transition pore | isolated mouse mitochondria, Ca2+ swelling absorbance, 30 min | inhibition, % at 10 µM | hit rate 1.4% among 360,000 | AID 602449;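 active = inhibition of 50% or more, scaled per plate between neutral and stimulator controls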;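 note: 0% = DMSO wells given calcium and 100% = 1 mM EGTA wells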
Hep lipid drop = modulators of hepatic lipid droplet formation. AML12 mouse hepatocytes, oleate lipid droplets, BODIPY imaging. inhibition, % at 6.5 µM. hit rate 0.4% among 240,000. AID 1656;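 active = lipid droplet intensity inhibited by at least 50%, with more than 500 cells counted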
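Material: mouse AML12 hepatocyte cell line, fixed after treatment; Timing: compound with oleate, overnight; Technique: high-content imaging of BODIPY-stained droplets and DAPI nuclei; Probe or stimulus: oleate, 100 µM final; Dosing: compound at 6.5 µM only.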
* hit, by the source's call; . = no result shown. This excerpt belongs to a sample that is enriched for hits.

SMILES	DTT redox prof	T cruzi inh	Lmaj promast	MPTP block	Hep lipid drop
Nc1nc(-c2ccccn2)nc(N)c1Cc1ccc(Cl)cc1Cl	0	73*	101*	-3	.
CC1CCN(c2ccccc2NC(=O)c2ccc(Br)o2)CC1	.	15	.	2	-2
COc1ccc(-c2noc(CSc3nnc(-c4ccncc4)n3-c3ccc(F)cc3)n2)cc1OC	3	.	72*	0	0
Cc1ccc2nc(C)cc(C(=O)N3CCCC(CO)(Cc4ccccc4C)C3)c2c1 (configuration not stated)	-1	29	61*	-1	-24
O=C1COc2ccc(-c3csc(=Nc4ccc(OC(F)F)cc4)n3CC3CCCO3)cc2N1 (configuration not stated)	3	25	99*	24	.
Cn1c(=O)c2c(nc(CN3CCc4ccccc4C3)n2Cc2ccc(F)cc2)n(C)c1=O	0	12	32	0	.
Nc1ccc(S(=O)(=O)C(F)(F)F)cc1N	-2	-1	3	3	32
O=C(CCn1cccn1)N1CCCC(N2CCN(c3cccc(Cl)c3)CC2)C1 (configuration not stated)	.	20	.	-1	11
c1ccc(-c2nc(N3CCCCC3)nc3ccccc23)cc1	1	-17	3	3	-6
CCOc1cc(CNCc2ccncc2)cc(Cl)c1OC	0	-7	89*	0	19
CCCn1nnc(NC(=O)c2cccc(Cl)c2)n1	0	-5	-4	-3	.
CN(C)C(=O)c1cn(-c2ccccc2)nc1-c1cc2ccccc2oc1=O	0	8	-2	-1	-1
COC(=O)c1cc(OC(=O)CCc2ccc(OC)c(OC)c2)cc(C(=O)OC)c1	.	0	.	1	-16
COc1cccc(C2=CC(c3ccc(OC)c(OC)c3OC)n3nnnc3N2)c1 (configuration not stated)	0	2	79*	-1	-22
Cc1nn(-c2nc3ccccc3n2Cc2ccccc2)c2c1C(=O)CC(C)(C)C2	3	.	14	6	-28
Cc1ccc(C(=O)Nc2ccccc2N2CCCCC2)o1	.	13	.	-2	-32
OCC1(CCOc2ccccc2)CCN(CC2=Cc3cc(Cl)ccc3OC2)CC1	-1	26	94*	1	-19
FC(F)Sc1ccc(-n2c(-c3ccc(Cl)cc3)c[n+]3c2CCC3)cc1	-1	14	25	0	0
O=[N+]([O-])c1ccc(S(=O)(=O)N2CCN(c3ccc(N4CCOCC4)nn3)CC2)cc1	.	60*	.	0	.
COC(=O)C(CCSC)NC(=O)c1cc2c(n(-c3ccccc3)c1=O)CC(C)(C)CC2=O (configuration not stated)	-1	7	84*	1	-2
Cc1cc2c(N=O)c(NO)ccc2[nH]1	2	31	83*	1	6
CN(C)c1ccc(N/C=C/C(=O)c2ccccc2)cc1	2	28	100*	1	-4
COc1ccc(N2CCN(CCCNC(=O)CN3CCN(Cc4ccccc4C)C3=O)CC2)cc1	1	3	30	0	0
CCOC(=O)Nc1ccc(C(=O)/C=C/c2ccccc2)cc1	.	-1	.	2	-25
Cc1cccc(-n2c(C)nc3cc(C(=O)N4CCOCC4)ccc32)c1	.	2	.	-1	-3
SMILES	DTT redox prof	T cruzi inh	Lmaj promast	MPTP block	Hep lipid drop
Cc1nn(C)c(C(=O)Nc2ccn(C34CC5CC(CC(C5)C3)C4)n2)c1[N+](=O)[O-]	0	-17	4	0	-11
Cc1noc(-c2ccccc2)c1NC(=O)Nc1ccccc1	.	7	.	8	1
O=C(CSc1nnc(CNc2ccc(F)cc2)o1)N1c2ccccc2Sc2ccccc21	-2	-3	65*	-2	.
COc1ccc(C(C)=O)cc1CSc1ccc(S(=O)(=O)N2CCOCC2)cn1	.	.	.	1	.
Cc1ccc2nc(NC(=O)c3ccccn3)sc2c1	1	69*	98*	1	-19
COc1ccc(NC(=S)N(CCN(C)C)C(C)c2ccco2)cc1Cl (configuration not stated)	0	-1	67*	0	-2
CCOC(=O)C1(Cc2ccccc2Cl)CCN(S(=O)(=O)N(C)C)CC1	0	-2	15	-1	0
O=C(NCc1ccco1)c1cc([N+](=O)[O-])cc([N+](=O)[O-])c1	-1	47	58*	2	-1
C=CCSc1nc2[nH]ncc2c(=O)[nH]1	-1	-8	-9	1	-1
CNC(=O)c1cc2cc(OC)ccc2n1CCN(Cc1ccccc1)Cc1ccccc1	0	45	100*	2	-8
CC(C)CC(N)c1csc(Nc2ccc(C(F)(F)F)cn2)n1 (configuration not stated)	.	.	.	3	.
O=C(NCCc1ccccn1)c1cncc(Br)c1	.	-6	.	-3	8
OC1CCCN(Cc2ccc3c(c2)Cc2ccccc2-3)C1 (configuration not stated)	-1	45	73*	3	.
O=C1C=CC(O)(c2cc(=O)c3c(O)cc(O)cc3o2)C=C1	1	-39	70*	1	-72
COc1cc(/C=C2/C(=O)N(c3ccccc3)N=C2C)ccc1OS(=O)(=O)c1ccccc1	0	-9	87*	.	4
CCc1ccc(-c2nc(CN3CCCC(C(=O)NCCc4ccc(OC)c(OC)c4)C3)c(C)o2)cc1 (configuration not stated)	-9	59*	83*	6	.
CC(C)Sc1nnc(NC(=O)c2ccc3c(c2)OCO3)s1	.	1	.	-1	-13
CSCCCN1CCCC(CO)(Cc2ccccc2F)C1 (configuration not stated)	.	13	.	-1	0
COc1ccc2cc(C(c3nnnn3C(C)(C)C)N3CCc4ccccc4C3)c(=O)[nH]c2c1 (configuration not stated)	-1	.	99*	.	-2
O=C(Nc1cccc(F)c1)C1CCCN(S(=O)(=O)c2ccc(-n3cnnn3)cc2)C1 (configuration not stated)	.	-9	.	-2	0
COc1cc(C)c(N)cc1C(C)C	2	67*	-2	0	4
CCOC(=O)C1=C(N)Oc2ccc3ccccc3c2C1c1cccc(O)c1 (configuration not stated)	.	20	.	2	-2
Oc1ccc(COCc2ccccc2)c2cccnc12	2	47	101*	0	.
